High-throughput results (PubChem)
Compounds with a hit are over-represented: about 1.7% of the library has one in this group of screens.
NR1D1 modulator: modulators of human Rev-erb alpha DNA binding; 370,000 tested, 0.79% active; P20393; Rev-erbα–FITC-DNA binding, fluorescence polarization, 90 min; activity, % at 10 µM;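 active = activity above about 14%, limit read from the data; passing the limit was not always enough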;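 note: 0% = DMSO wells with 35 nM protein and 100% = DMSO wells with 750 nM protein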
TPT1 inhibitor: inhibitors of Candida albicans tRNA 2'-phosphotransferase TPT1 | recombinant caTPT1, FP RNA substrate dephosphorylation | inhibition, % at 5 µM | 300,000 tested, 0.81% active | AID 1962;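 active = inhibition above the mean of all tested compounds plus 3 SD, set per screening campaign, cut at about 24% in these data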;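 note: plate controls were DMSO alone for no effect and ferristatin control at 100 nM for full effect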
CSN deneddyl inh: CSN deneddylation inhibition. Q92905. Purified CSN, SCF-Nedd8-OG deneddylation, fluorescence polarization. inhibition, % at 12.5 µM. 360,000 tested, 0.38% active. AID 651999;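 active = pattern-corrected inhibition above about 35%, with an unprinted fluorescence ratio check between 0.5 and 1.5, limit read from the data, passing the limit was not always enough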;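 note: 0% = enzyme with substrate and 100% = substrate without enzyme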
Target sequence (Q92905 whole entry, looked up, one chain of several): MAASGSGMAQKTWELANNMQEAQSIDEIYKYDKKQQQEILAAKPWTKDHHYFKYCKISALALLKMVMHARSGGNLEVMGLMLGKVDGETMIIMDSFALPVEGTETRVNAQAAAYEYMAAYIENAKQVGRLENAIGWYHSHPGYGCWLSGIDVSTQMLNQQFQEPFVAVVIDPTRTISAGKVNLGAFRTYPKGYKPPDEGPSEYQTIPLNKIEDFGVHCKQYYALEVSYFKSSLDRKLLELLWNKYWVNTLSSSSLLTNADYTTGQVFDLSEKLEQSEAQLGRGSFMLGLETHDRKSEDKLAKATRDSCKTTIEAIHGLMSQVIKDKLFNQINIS
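Assay system: purified human Csn5 enzyme expressed in HEK293T cells; Input: 0.24 nM Csn5 enzyme, final concentration; Reagent: 10 nM SCFSkp2-Nedd8OG; Compound dosing: 12.5 µM single point; Times: reaction 90 min, room temperature; Technique: fluorescence polarization readout.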
HNF4A DNA FP: change in binding of human HNF4 alpha to DNA; P41235; HNF4a-FITC DNA binding, fluorescence polarization, 1 h; activity change, % at 10 µM; 360,000 tested, 0.3% active; AID 1224865; in the data active = activity change above about 30%, passing the limit was not always enough
Rev-erbA confirm: confirmation of modulators of human Rev-erb alpha DNA binding; 3,000 tested, 61% active; shares compounds with NR1D1 modulator; activation, % at 25 µM; Rev-erb alpha FITC-DNA binding, fluorescence polarization, 90 min;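 active = activation at or above a set limit, or at least 3 SD above the negative control mean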;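 note: 0% = 35 nM protein with DMSO and 100% = 750 nM protein high control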
RORg DNA counter: RORgamma DNA-binding activity, dose-response counter-screen. IC50, µM. shares compounds with NR1D1 modulator. purified RORgamma protein-FITC-DNA binding, fluorescence polarization. 910 tested, 8% active;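 active = Compounds whose fitted half-maximal concentration for disrupting protein-DNA binding is below 10 micromolar; the record names Rev-erb in its text, so the target is in doubt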
* = called active by the depositor; i = inactive; · = no result given; + = active, no number.

SMILES | NR1D1 modulator | TPT1 inhibitor | CSN deneddyl inh | HNF4A DNA FP | Rev-erbA confirm | others
N#Cc1cc2cc3c(cc2nc1SCC(=O)N1CCOCC1)OCO3 | 36.7* | -2.5 | -1.3 | 2.1 | 11.7
CCCCCc1ccc(OCCCC[n+]2cccc(C)c2)c(CCCCC)c1 | 21.1* | -2.0 | -7.0 | 0.4 | 27.6*
CCc1nc2c(c(SC)nn2-c2ccccc2)c(N)c1C(=O)OC | 25.9* | -3.3 | -4.0 | 1.3 | 7.2
COc1ccc2cc3cc(C(=O)Nc4ccc(F)cc4)sc3nc2c1 | -17.9 | · | · | · | ·
CCC[C@H]1[C@@H](N(C)CC2CCCCC2)CC[C@@]23CCCN2C(=O)CCC[C@@H]13 | -4.2 | · | · | · | ·
C=CCSc1nc2c(c(=O)[nH]c(=O)n2C)n1C(C)C | 1.5 | -1.5 | -1.4 | 0.6 | ·
O=C1CCCc2nc(N3CCN(c4ccccc4)CC3)ncc21 | 24.2* | -1.6 | -5.4 | -3.4 | 18.0*
CC(=O)Nc1ccc(Cl)c(-c2nc3ncccc3o2)c1 | 3.0 | -3.1 | 2.5 | 1.9 | ·
CCc1nnc2sc(-c3ccc(NC(=O)c4ccco4)cc3)nn12 | -5.9 | 1.0 | -0.1 | 6.3 | ·
COC(=O)c1ccccc1-c1c2ccc(=N)cc-2oc2cc(N)ccc12 | + | · | -73.5 | -96.0 | + | RORg DNA counter=>40
CC(=O)c1ccc(N2CCN(C(=S)Nc3ccc(Oc4ccccc4)cc3)CC2)cc1 | -5.2 | -4.1 | 9.9 | -5.9 | ·
Cc1cc(NC(=O)CSc2nc(C(C)(C)C)nc3ccccc23)no1 | 35.5* | 0.4 | 6.2 | -4.0 | 13.1
NC(=O)CC(NC(=O)Cc1cccc2ccccc12)c1ccc(NC2CCCC2)c([N+](=O)[O-])c1 (centres undefined) | -2.5 | · | -2.1 | 7.2 | ·
Cc1cc(C)cc(NC(=O)Cn2nnc(C(=O)NCc3ccc4c(c3)OCO4)c2N)c1 | 8.7 | 2.6 | 18.1 | 8.2 | ·
O=c1[nH]c2ccccc2nc1Cc1ccccc1 | 2.2 | 2.8 | -1.1 | -1.0 | ·
CCCCOCCCNC(=O)C[C@H]1C[C@@]2(C(=O)OC)C(=C[C@H](C(C)C)O[C@@H]2C2CC2)N(Cc2ccco2)C1=O | -4.9 | · | · | · | ·
CCOC(=O)CSc1nc2cc3c(cc2cc1C)OCO3 | -2.5 | -2.6 | -2.7 | -1.4 | ·
COc1ccc(C(C)=O)cc1COC(=O)c1ccc(OCc2c(C)noc2C)cc1 | 16.3* | -0.6 | 9.1 | -0.5 | 12.1
CN(Cc1ccccc1)C(=O)c1cccc(NC(=O)Cc2ccc(NC(=O)C3CCCN(S(=O)(=O)c4cccc([N+](=O)[O-])c4)C3)cc2)c1 (centres undefined) | 0.3 | · | · | · | ·
CC(=O)Nc1ccc(N2C(=O)c3cccc4c(O)ccc(c34)C2=O)cc1 | 28.6* | -20.7 | -73.2 | -97.2 | 39.6* | RORg DNA counter=1.25*
Cc1nc2ccc(NC(=O)c3c(Cl)cccc3Cl)cc2c(=O)[nH]1 | 6.3 | · | · | · | ·
S=c1[nH]ncn2c1cc1oc3ccccc3c12 | 33.7* | -5.3 | -4.2 | 3.2 | 20.0*
O=c1[nH]c(/C=C/c2cccc3ccccc23)nc2ccccc12 | 60.2* | 8.9 | 4.1 | 17.7 | 25.4*
CC(C)(C)c1ccc(C(=O)c2c[nH]c(C(=O)NCc3cccs3)c2)cc1 | 95.8* | -1.1 | 4.8 | 2.7 | 94.4* | RORg DNA counter=i
O=[N+]([O-])c1cccc(COc2cccc(CN3CCCCC3)c2)c1 | 2.7 | · | 5.2 | -5.8 | ·
SMILES | NR1D1 modulator | TPT1 inhibitor | CSN deneddyl inh | HNF4A DNA FP | Rev-erbA confirm | others
COc1ccc(/C=C2\CC3(OC(=O)c4ccccc4)CCCN2C3)cc1 (centres undefined) | -0.1 | · | · | · | ·
Cc1cc(N(C)C(=O)c2ccc3c(c2)S(=O)(=O)c2cc(Cl)ccc2C3=O)c(C(F)(F)F)o1 | 19.5* | · | 1.1 | 0.3 | 19.9*
Cc1nn2c3c(cnc2c1-c1ccccc1)C(=O)CC(c1ccccc1)C3 (centres undefined) | 38.6* | 0.5 | -6.9 | 0.3 | 19.5*
O=C1c2cccc3c(O)ccc(c23)C(=O)N1c1ccc(Cl)cc1 | 59.9* | -13.6 | -75.8 | -100.1 | 53.1* | RORg DNA counter=9.4*
CCOc1cc2[nH]c(=S)n(CCC(=O)N3CCc4ccccc4C3)c(=O)c2cc1OCC | 58.7* | 3.4 | -5.8 | -2.3 | 62.0* | RORg DNA counter=>40
Cc1cn2c(N)c(C=C3C=C(Cl)C(=O)C(Cl)=C3)c(=O)nc2s1 | 26.3* | · | 62.4 | 107.8* | 11.6
COC(=O)c1ccc(C(=O)OC)c(NC(=O)N2c3ccccc3Sc3ccccc32)c1 | 26.2* | 2.2 | 5.0 | 6.1 | 47.5* | RORg DNA counter=>40
CN1C(=O)c2cccc3c(N(C)C)ccc(c23)C1=O | 27.1* | 9.6 | 8.4 | 8.7 | 29.3*
COc1cccc(N2CCN(c3nc(C)cc(C)c3C#N)CC2)c1 | -2.5 | 0.2 | -0.7 | -1.5 | ·
CC(C)(C)S(=O)(=O)N1Cc2cc(CO)ccc2[C@@H]1CCO | -5.7 | · | · | · | ·
CCCCn1c(SCC(=O)Nc2cc(C)on2)nc2ccccc2c1=O | 42.9* | -4.0 | -1.3 | 2.6 | 14.1
COc1ccc2cc(-c3ccccc3)c(=O)oc2c1 | -6.2 | -0.7 | 0.0 | 1.1 | ·
Cc1cc(Br)c2nc(-c3ccc(F)cc3)c(Cc3cccc(Cl)c3)n2c1 | 28.7* | · | · | · | 13.0*
O=C(NCCc1ccc(F)cc1)c1cc2ccccn2n1 | 0.8 | · | · | · | ·
CCCCN1CN2Cc3ccccc3C2CS1(=O)=O (centres undefined) | 2.0 | · | · | · | ·
O=C(c1ccc(F)cc1)c1ccc(-c2ccc(F)cc2)nc1 | 27.5* | -1.8 | -5.3 | -3.5 | 12.1
CCCCn1c(SC(C)C(=O)NCC2CCCO2)nc2cc(C(=O)OC)ccc2c1=O (centres undefined) | 39.8* | 1.0 | 0.1 | 3.2 | 31.6* | RORg DNA counter=>40
O=C1NC(c2ccc3c(c2)OCO3)c2c(-c3ccccc3)n[nH]c21 (centres undefined) | -5.0 | · | · | · | ·
Cc1ccc(-c2oc3ncnc(N)c3c2-c2ccc(C)cc2)cc1 | 19.5* | 3.7 | 1.2 | -1.9 | 8.1
O=C(Cc1cccc2ccccc12)Nc1ccc(-c2cc3ccccc3oc2=O)cc1 | 27.1* | 1.6 | 0.2 | 4.3 | -2.2
CCCC1CCC2(CC1)CCC2OC(=S)NCc1cccc(F)c1 (centres undefined) | 0.7 | · | · | · | ·
Clc1ccc(-c2nc3ccc(Br)cn3c2Cc2cccc(Cl)c2)cc1 | 25.1* | · | 5.8 | 3.1 | 19.0*
Cc1ccc(-c2cc(-c3ccccc3Cl)c(C#N)c(N)n2)o1 | -0.5 | 11.6 | 0.3 | 5.7 | ·
CCOc1ccc(CCNC(=O)Cn2ncn3nc(-c4ccc(OC)cc4)cc3c2=O)cc1OCC | 22.6* | -3.5 | -1.7 | -1.6 | -2.0
CCCC1CCC2(CC1)CCC2OC(=S)Nc1ccccc1OC (centres undefined) | 7.7 | · | · | · | ·
CC(=O)Nc1ccc(-c2cc(-c3ccc(NC(C)=O)cc3)nc(-c3ccc(NC(C)=O)cc3)n2)cc1 | 52.0* | 7.2 | -2.8 | -3.5 | 35.3*
Cc1ccc(CNC(=O)c2cc3c(=O)n(C)c4ccccc4c3n2C)cc1 | 63.1* | 2.5 | 5.2 | 4.1 | 43.2* | RORg DNA counter=>40
N#Cc1cc2cc3c(cc2nc1Cl)OCCO3 | 26.6* | · | 61.2* | 18.0 | 21.6*
